# Measurements reported in ChEMBL document CHEMBL5724801, “EUbOPEN Chemogenomics Library - Multiplex” (2024).
# Values joined by “and” are separate entries in the source; they are usually repeats but may differ in a detail not shown here. Equal values may be shown once.
# Test system: Fibroblast
# Test: Multiplex assay against human fibroblast
# Type: toxicity, cell-based
# In short: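 Live cells carried four stains from seeding: Hoechst33342, BioTracker Green Microtubule Cytoskeleton Dye, MitoTracker Red and Annexin V Alexa Fluor 680. They were imaged on a CQ1 microscope at 37°C and 5% CO2 after compound addition. Using CellPathfinder machine-learning gating, cells were split into Hoechst high-intensity objects or normal cells, normal cells into healthy, pyknosed or fragmented nuclei, and pyknosed cells into mitotic or apoptotic; tubulin, mitochondrial-mass and membrane-permeability phenotypes are per cents of healthy-nucleus cells.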
# [1] = 12 h, 1 µM, compound concentration 1 uM
# [2] = 12 h, 10 µM, compound concentration 10 uM
# [3] = 24 h, 1 µM, compound concentration 1 uM
# [4] = 24 h, 10 µM, compound concentration 10 uM
# [5] = 48 h, 1 µM, compound concentration 1 uM
# [6] = 48 h, 10 µM, compound concentration 10 uM
structure (smiles),measurement,setting,value
Cc1cc(NC(=O)NCCN2CCC(O)(Cc3ccccc3)CC2)c2ccccc2n1 [PALOSURAN],Population Apoptotic (%),[1],37% and 40%
same,Population Fragmented Nuclei (%),[1],10% and 26%
same,Population Healthy Nuclei (%),[1],77% and 44%
same,Population Hoechst High Intensity Objects (%),[1],2% and 9%
same,Population Membrane Permeable-Phenotype (%),[1],3% and 1%
same,Population Mitotic Cells (%),[1],62% and 59%
same,Population Normal (%),[1],97% and 90%
same,Population Pyknosed Nuclei (%),[1],12% and 28%
same,Population Tubulin-Different-Phenotype (%),[1],19% and 46%
same,Total Cell Count,[1],133 and 143
same,Population Apoptotic (%),[2],40% and 41%
same,Population Fragmented Nuclei (%),[2],14% and 28%
same,Population Healthy Nuclei (%),[2],69% and 49%
same,Population Hoechst High Intensity Objects (%),[2],1% and 6%
same,Population Membrane Permeable-Phenotype (%),[2],0% and 3%
same,Population Mitochondria Different-Phenotype (%),[2],13% and 3%
same,Population Mitotic Cells (%),[2],59% and 58%
same,Population Normal (%),[2],98% and 93%
same,Population Pyknosed Nuclei (%),[2],15% and 22%
same,Population Tubulin-Different-Phenotype (%),[2],37% and 51%
same,Total Cell Count,[2],178 and 113
same,Population Apoptotic (%),[3],53% and 40%
same,Population Fragmented Nuclei (%),[3],15% and 27%
same,Population Healthy Nuclei (%),[3],73% and 50%
same,Population Hoechst High Intensity Objects (%),[3],2% and 6%
same,Population Mitochondria Different-Phenotype (%),[3],0% and 21%
same,Population Mitotic Cells (%),[3],46% and 60%
same,Population Normal (%),[3],97% and 93%
same,Population Pyknosed Nuclei (%),[3],10% and 22%
same,Total Cell Count,[3],129 and 119
same,Population Apoptotic (%),[4],42% and 60%
same,Population Fragmented Nuclei (%),[4],14% and 30%
same,Population Healthy Nuclei (%),[4],77% and 47%
same,Population Hoechst High Intensity Objects (%),[4],1% and 3%
same,Population Membrane Permeable-Phenotype (%),[4],0% and 3%
same,Population Mitochondria Different-Phenotype (%),[4],8% and 1%
same,Population Mitotic Cells (%),[4],57% and 40%
same,Population Normal (%),[4],98% and 96%
same,Population Pyknosed Nuclei (%),[4],8% and 22%
same,Population Tubulin-Different-Phenotype (%),[4],37% and 48%
same,Total Cell Count,[4],178 and 117
same,Population Apoptotic (%),[5],50% and 61%
same,Population Fragmented Nuclei (%),[5],16% and 42%
same,Population Healthy Nuclei (%),[5],72% and 44%
same,Population Hoechst High Intensity Objects (%),[5],3% and 7%
same,Population Membrane Permeable-Phenotype (%),[5],0% and 14%
same,Population Mitotic Cells (%),[5],50% and 38%
same,Population Normal (%),[5],96% and 92%
same,Population Pyknosed Nuclei (%),[5],11% and 13%
same,Total Cell Count,[5],126 and 149
same,Population Apoptotic (%),[6],55% and 61%
same,Population Fragmented Nuclei (%),[6],19% and 38%
same,Population Healthy Nuclei (%),[6],69% and 44%
same,Population Hoechst High Intensity Objects (%),[6],5% and 2%
same,Population Membrane Permeable-Phenotype (%),[6],0% and 2%
same,Population Mitochondria Different-Phenotype (%),[6],10% and 6%
same,Population Mitotic Cells (%),[6],44% and 38%
same,Population Normal (%),[6],94% and 97%
same,Population Pyknosed Nuclei (%),[6],10% and 16%
same,Population Tubulin-Different-Phenotype (%),[6],36% and 61%
same,Total Cell Count,[6],186 and 112
C[C@H](NC(=O)c1c(C(F)F)nn(C)c1Oc1cccc(C(F)(F)F)c1)c1ccc(C(=O)O)cc1 [PALUPIPRANT],Population Apoptotic (%),[1],26% and 24%
same,Population Fragmented Nuclei (%),[1],29% and 23%
same,Population Healthy Nuclei (%),[1],57% and 52%
same,Population Hoechst High Intensity Objects (%),[1],5% and 6%
same,Population Membrane Permeable-Phenotype (%),[1],0% and 11%
same,Population Mitochondria Different-Phenotype (%),[1],4% and 6%
same,Population Mitotic Cells (%),[1],73% and 75%
same,Population Normal (%),[1],94% and 93%
same,Population Pyknosed Nuclei (%),[1],12% and 23%
same,Population Tubulin-Different-Phenotype (%),[1],23% and 55%
same,Total Cell Count,[1],187 and 148
same,Population Apoptotic (%),[2],45% and 35%
same,Population Healthy Nuclei (%),[2],70% and 35%
same,Population Mitochondria Different-Phenotype (%),[2],6% and 13%
same,Population Mitotic Cells (%),[2],55% and 64%
same,Population Normal (%),[2],97% and 85%
same,Population Pyknosed Nuclei (%),[2],16% and 22%
same,Population Tubulin-Different-Phenotype (%),[2],45% and 60%
same,Total Cell Count,[2],126 and 149
same,Population Apoptotic (%),[3],40% and 42%
same,Population Fragmented Nuclei (%),[3],32% and 26%
same,Population Healthy Nuclei (%),[3],58% and 53%
same,Population Hoechst High Intensity Objects (%),[3],5% and 7%
same,Population Membrane Permeable-Phenotype (%),[3],1% and 8%
same,Population Mitochondria Different-Phenotype (%),[3],4% and 5%
same,Population Mitotic Cells (%),[3],60% and 57%
same,Population Normal (%),[3],94% and 92%
same,Population Pyknosed Nuclei (%),[3],8% and 20%
same,Total Cell Count,[3],178 and 141
same,Population Apoptotic (%),[4],60% and 38%
same,Population Fragmented Nuclei (%),[4],18% and 40%
same,Population Healthy Nuclei (%),[4],62% and 42%
same,Population Hoechst High Intensity Objects (%),[4],5% and 10%
same,Population Mitochondria Different-Phenotype (%),[4],7% and 3%
same,Population Mitotic Cells (%),[4],39% and 61%
same,Population Normal (%),[4],94% and 89%
same,Population Pyknosed Nuclei (%),[4],18% and 17%
same,Population Tubulin-Different-Phenotype (%),[4],35% and 51%
same,Total Cell Count,[4],131 and 138
same,Population Apoptotic (%),[5],53%
same,Population Fragmented Nuclei (%),[5],34% and 30%
same,Population Healthy Nuclei (%),[5],57% and 50%
same,Population Hoechst High Intensity Objects (%),[5],11% and 3%
same,Population Membrane Permeable-Phenotype (%),[5],0% and 4%
same,Population Mitochondria Different-Phenotype (%),[5],4%
same,Population Mitotic Cells (%),[5],46%
same,Population Normal (%),[5],88% and 96%
same,Population Pyknosed Nuclei (%),[5],7% and 19%
same,Population Tubulin-Different-Phenotype (%),[5],29% and 53%
same,Total Cell Count,[5],184 and 147
same,Population Apoptotic (%),[6],73% and 60%
same,Population Fragmented Nuclei (%),[6],20% and 45%
same,Population Healthy Nuclei (%),[6],60% and 45%
same,Population Hoechst High Intensity Objects (%),[6],4% and 13%
same,Population Membrane Permeable-Phenotype (%),[6],1% and 10%
same,Population Mitochondria Different-Phenotype (%),[6],8% and 6%
same,Population Mitotic Cells (%),[6],26% and 40%
same,Population Normal (%),[6],95% and 86%
same,Population Pyknosed Nuclei (%),[6],18% and 9%
same,Population Tubulin-Different-Phenotype (%),[6],46% and 50%
same,Total Cell Count,[6],130 and 122
CC[C@@H](C)Nc1nc(C)nc2c(-c3ccc(OC)nc3C)c(C)nn12 [PEXACERFONT],Population Apoptotic (%),[1],40% and 25%
same,Population Fragmented Nuclei (%),[1],12% and 32%
same,Population Healthy Nuclei (%),[1],66% and 44%
same,Population Hoechst High Intensity Objects (%),[1],1% and 2%
same,Population Mitochondria Different-Phenotype (%),[1],4%
same,Population Mitotic Cells (%),[1],60% and 75%
same,Population Normal (%),[1],98% and 97%
same,Population Pyknosed Nuclei (%),[1],20% and 24%
same,Population Tubulin-Different-Phenotype (%),[1],35% and 65%
same,Total Cell Count,[1],147 and 103
same,Population Apoptotic (%),[2],43% and 38%
same,Population Fragmented Nuclei (%),[2],15% and 21%
same,Population Healthy Nuclei (%),[2],55% and 40%
same,Population Hoechst High Intensity Objects (%),[2],2% and 8%
same,Population Membrane Permeable-Phenotype (%),[2],0% and 7%
same,Population Mitochondria Different-Phenotype (%),[2],19% and 9%
same,Population Mitotic Cells (%),[2],56% and 61%
same,Population Normal (%),[2],97% and 91%
same,Population Pyknosed Nuclei (%),[2],29% and 38%
same,Population Tubulin-Different-Phenotype (%),[2],62% and 68%
same,Total Cell Count,[2],143 and 147
same,Population Apoptotic (%),[3],52% and 47%
same,Population Fragmented Nuclei (%),[3],16% and 35%
same,Population Healthy Nuclei (%),[3],70% and 42%
same,Population Hoechst High Intensity Objects (%),[3],1% and 3%
same,Population Membrane Permeable-Phenotype (%),[3],0% and 20%
same,Population Mitochondria Different-Phenotype (%),[3],3% and 2%
same,Population Mitotic Cells (%),[3],47% and 52%
same,Population Normal (%),[3],98% and 96%
same,Population Pyknosed Nuclei (%),[3],13% and 22%
same,Population Tubulin-Different-Phenotype (%),[3],38% and 61%
same,Total Cell Count,[3],157 and 108
same,Population Apoptotic (%),[4],37% and 38%
same,Population Fragmented Nuclei (%),[4],16% and 18%
same,Population Healthy Nuclei (%),[4],56% and 47%
same,Population Hoechst High Intensity Objects (%),[4],1% and 7%
same,Population Mitochondria Different-Phenotype (%),[4],10% and 6%
same,Population Mitotic Cells (%),[4],62% and 61%
same,Population Normal (%),[4],98% and 92%
same,Population Pyknosed Nuclei (%),[4],27% and 33%
same,Population Tubulin-Different-Phenotype (%),[4],68% and 76%
same,Total Cell Count,[4],139 and 143
same,Population Apoptotic (%),[5],54% and 25%
same,Population Fragmented Nuclei (%),[5],15% and 40%
same,Population Healthy Nuclei (%),[5],69% and 45%
same,Population Hoechst High Intensity Objects (%),[5],8% and 1%
same,Population Mitochondria Different-Phenotype (%),[5],0% and 4%
same,Population Mitotic Cells (%),[5],45% and 75%
same,Population Normal (%),[5],91% and 98%
same,Population Pyknosed Nuclei (%),[5],15% and 14%
same,Population Tubulin-Different-Phenotype (%),[5],30% and 52%
same,Total Cell Count,[5],160 and 113
same,Population Apoptotic (%),[6],87% and 52%
same,Population Fragmented Nuclei (%),[6],23% and 32%
same,Population Healthy Nuclei (%),[6],53% and 50%
same,Population Hoechst High Intensity Objects (%),[6],3% and 4%
same,Population Membrane Permeable-Phenotype (%),[6],0% and 12%
same,Population Mitochondria Different-Phenotype (%),[6],14% and 9%
same,Population Normal (%),[6],96% and 95%
same,Population Pyknosed Nuclei (%),[6],22% and 16%
same,Population Tubulin-Different-Phenotype (%),[6],62% and 76%
same,Total Cell Count,[6],144 and 134
